Calls of active or inactive are those of the source. No cut-off for these calls is given here. Bounds are passed on as bounds.

Series [1] has as its target T1, Potassium voltage-gated channel subfamily A member 1 (Rattus norvegicus, UniProt P10499). In words: Inhibition of recombinant rat Kv1.1 expressed in HEK293 cells at -90 mV holding potential by whole cell patch clamp Qpatch method. The series is classed as cell-based. The method in brief:
(§1)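 HEK-293 cells carrying Kv1 channels, either stably expressed (Kv1.1, 1.2, 1.3, 1.4, 1.6, tandem Kv1.1 or 1.2 homotetramers) or transiently transfected (concatemers). Currents were recorded by automated whole-cell clamp with 2-3 MΩ pin-holes. Bath solution (mM): 135 NaCl, 5 KCl, 2 CaCl2, 2 MgCl2, 5 Hepes, 10 sucrose, pH 7.4. Holding potential was −90 mV, with steps to +20 mV for 300 ms. The 10 mM stocks were made in extracellular solution and diluted before use. The readout was steady-state current averaged after 200 ms, and peak current for Kv1.4.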

The target of series [2] is T2, Potassium voltage-gated channel subfamily A member 1 (Homo sapiens, UniProt Q09470). In words: Inhibition of Kv1.1 (unknown origin).
For series [3], the species on record is Mus musculus. The series is described as follows: (§2) Neuroprotective activity against cuprizone-induced demyelination in C57BL/6J mouse corpus callosum assessed as improvement in neuronal conduction by measuring increase in amplitude of unmyelinated axon N2 wave at 1 uM relative to baseline. The series is classed as functional. In outline:
(§3)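 Male C57BL/6J mice (16 weeks old) fed chow with 0.2% cuprizone for 8 weeks (n = 7). Coronal slices (400 µm) containing hippocampus. CC stimulated monopolarly at 0.033 Hz (100 µs); extracellular field cAPs recorded on contralateral CC at 40–50% maximum response. After 10 min of stable baseline, compound applied at 1 or 10 µM from 10 mM aCSF stock. Mean ± SEM; n = animals.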

Series [4] can be described thus: Neurotoxicity in C57BL/6J mouse corpus callosum assessed as effect on amplitude of unmyelinated axon N2 wave at 1 uM relative to baseline. It counts as toxicity, tissue-based. To be noted: ex_vivo. In outline: (§4)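 Male C57BL/6J mice (16 weeks old) kept on normal diet for 8 weeks (n = 5). Coronal slices (400 µm) containing hippocampus. CC stimulated monopolarly at 0.033 Hz (100 µs); field cAPs recorded on contralateral CC at 40–50% maximum response. After 10 min of stable baseline, compound applied at 1 or 10 µM from 10 mM aCSF stock. Mean ± SEM; n = animals.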

The species entered for series [5] is Mus musculus. In words: (§5) Neuroprotective activity against cuprizone-induced demyelination in C57BL/6J mouse corpus callosum assessed as improvement in neuronal conduction by measuring increase in amplitude of unmyelinated axon N2 wave at 10 uM relative to baseline. It counts as functional. In outline:
as §3

Series [6] in a line: Neurotoxicity in C57BL/6J mouse corpus callosum assessed as effect on amplitude of unmyelinated axon N2 wave at 10 uM relative to baseline. The following applies: ex_vivo. It counts as toxicity, tissue-based. The method in brief:
as §4

For the next series, the target named is Kv1.4 (Rattus norvegicus, UniProt P15385). The series is described as follows: Inhibition of recombinant rat Kv1.4 expressed in HEK293 cells at 10 uM at -90 mV holding potential by whole cell patch clamp Qpatch method relative to control. The series is classed as cell-based. The following applies: HEK293 cells expressing recombinant rat Kv1.4. The method in brief:
as §1

The test system of a further series is HEK293. In words: Phototoxicity against HEK293 cells under UV irradiation. The following applies: human. The series is classed as cell-based.
The target in series [7] is Potassium voltage-gated channel subfamily A member 1 (Rattus norvegicus) (UniProt P10499). In words: Inhibition of recombinant rat Kv1.1 expressed in HEK293 cells at 10 uM at -90 mV holding potential by whole cell patch clamp Qpatch method relative to control. It counts as cell-based. In outline:
as §1

Another series has as its target Kv1.6 (Rattus norvegicus, UniProt P17659). In words: Inhibition of recombinant rat Kv1.6 expressed in HEK293 cells at 10 uM at -90 mV holding potential by whole cell patch clamp Qpatch method relative to control. The series is classed as cell-based. To be noted: HEK293 cells expressing recombinant rat Kv1.6. The method in brief:
as §1

In the next series the target is Kv1.2 (Rattus norvegicus, UniProt P63142). The series is described as follows: Inhibition of recombinant rat Kv1.2 expressed in HEK293 cells at 10 uM at -90 mV holding potential by whole cell patch clamp Qpatch method relative to control. The series is classed as cell-based. The following applies: HEK293 cells expressing recombinant rat Kv1.2. In outline: as §1

The target of series [8] is Potassium voltage-gated channel subfamily A member 3 (Rattus norvegicus) (UniProt P15384). In words: Inhibition of recombinant rat Kv1.3 expressed in HEK293 cells at 10 uM at -90 mV holding potential by whole cell patch clamp Qpatch method relative to control. The series is classed as cell-based. The method in brief:
as §1

Series [9] can be described thus: as §2. The series is classed as functional. The method in brief:
as §3

Series [10] concerns the target T2, Potassium voltage-gated channel subfamily A member 1. The series is described as follows: Inhibition of Kv1.1 (unknown origin) expressed in HEK293 cells by whole cell patch clamp Qpatch method. The series is classed as cell-based. The method in brief:
as §1

For series [11], the target named is T3, Potassium voltage-gated channel subfamily A member 1/2 (Kv1.1/Kv1.2) (Rattus norvegicus) (UniProt P10499+P63142). The series is described as follows: Inhibition of recombinant rat Kv1.2/1.1/1.2/1.1 expressed in HEK293 cells at 10 uM at -90 mV holding potential by whole cell patch clamp Qpatch method relative to control. It counts as cell-based. The method in brief: as §1

Series [12] addresses T3, Potassium voltage-gated channel subfamily A member 1/2 (Kv1.1/Kv1.2) (Rattus norvegicus). The series is described as follows: Inhibition of recombinant rat Kv(1.1)2/Kv(1.2)2 expressed in HEK293 cells assessed as time constant for activation of Kv1.1 channel current at 10 uM at -90 mV holding potential by whole cell patch clamp Qpatch method (reference value: 2.8 +/- 0.4 ms). It counts as cell-based.

Series [13] can be described thus: Partition coefficient, logP of the compound. To be noted: octanol/water. The series is classed as physicochemical.
The target in series [14] is T3, Potassium voltage-gated channel subfamily A member 1/2 (Kv1.1/Kv1.2) (Rattus norvegicus). In words: Inhibition of recombinant rat Kv(1.1)3/Kv1.2 expressed in HEK293 cells assessed as time constant for activation of Kv1.1 channel current at 10 uM at -90 mV holding potential by whole cell patch clamp Qpatch method (reference value: 3.1 +/- 0.2 ms). The series is classed as cell-based.

Series [15] deals with Potassium voltage-gated channel subfamily A member 1 (Rattus norvegicus) (UniProt P10499). In words: Inhibition of recombinant rat Kv1.1 concatamer expressed in HEK293 cells assessed as time constant for activation of Kv1.1 channel current at -90 mV holding potential by whole cell patch clamp Qpatch method (reference value: 2.2 +/- 0.1 ms). It counts as cell-based.
Series [16] deals with T4, Potassium voltage-gated channel subfamily A member 1/2 (Kv1.1/Kv1.2) (Rattus norvegicus, UniProt P10499+P63142). The series is described as follows: Inhibition of recombinant rat Kv(1.1)3/Kv1.2 expressed in HEK293 cells at -90 mV holding potential by whole cell patch clamp Qpatch method. It counts as cell-based. In outline:
as §1

Series [17] addresses Potassium voltage-gated channel subfamily A member 2 (Rattus norvegicus, UniProt P63142). The series is described as follows: Inhibition of recombinant rat Kv1.2(4) expressed in HEK293 cells at -90 mV holding potential by whole cell patch clamp Qpatch method. It counts as cell-based. The method in brief: as §1
The target in series [18] is T1, Potassium voltage-gated channel subfamily A member 1. The series is described as follows: Inhibition of recombinant rat Kv(1.1)4 expressed in HEK293 cells at -90 mV holding potential by whole cell patch clamp Qpatch method. The series is classed as cell-based. In outline:
as §1

The target of series [19] is T3, Potassium voltage-gated channel subfamily A member 1/2 (Kv1.1/Kv1.2) (Rattus norvegicus). The series is described as follows: Inhibition of recombinant rat Kv1.1/1.1/1.2/1.2 expressed in HEK293 cells at 10 uM at -90 mV holding potential by whole cell patch clamp Qpatch method relative to control. It counts as cell-based. The method in brief:
as §1

Series [20] shares this target. The series is described as follows: Inhibition of recombinant rat Kv1.2/1.2/1.1/1.1 expressed in HEK293 cells at 10 uM at -90 mV holding potential by whole cell patch clamp Qpatch method relative to control. The series is classed as cell-based. The method in brief:
as §1

The nature of series [21]: as §5. The series is classed as functional. In outline: as §3
Series [22] has as its target T4, Potassium voltage-gated channel subfamily A member 1/2 (Kv1.1/Kv1.2). In words: Inhibition of recombinant rat Kv(1.1)2/Kv(1.2)2 expressed in HEK293 cells at -90 mV holding potential by whole cell patch clamp Qpatch method. The series is classed as cell-based. The method in brief: as §1
The target of series [23] is Potassium voltage-gated channel subfamily A member 1 (Rattus norvegicus) (UniProt P10499). In words: Inhibition of recombinant rat Kv1.1 expressed in HEK293 cells assessed as time constant for activation of Kv1.1 channel current at 10 uM at -90 mV holding potential by whole cell patch clamp Qpatch method (reference value: 1.9 +/- 0.15 ms). It counts as cell-based.
The target is the same in series [24]. The series is described as follows: Inhibition of recombinant rat Kv1.1 expressed in HEK293 cells assessed as shift of half maximal vale for activation at 10 uM at -90 mV holding potential by whole cell patch clamp Qpatch method. The series is classed as cell-based.
Series [25] addresses T4, Potassium voltage-gated channel subfamily A member 1/2 (Kv1.1/Kv1.2). The series is described as follows: Inhibition of recombinant rat Kv1.1/Kv(1.2)3 expressed in HEK293 cells at -90 mV holding potential by whole cell patch clamp Qpatch method. The series is classed as cell-based. The method in brief: as §1

T3 sequence (P10499 whole entry, looked up): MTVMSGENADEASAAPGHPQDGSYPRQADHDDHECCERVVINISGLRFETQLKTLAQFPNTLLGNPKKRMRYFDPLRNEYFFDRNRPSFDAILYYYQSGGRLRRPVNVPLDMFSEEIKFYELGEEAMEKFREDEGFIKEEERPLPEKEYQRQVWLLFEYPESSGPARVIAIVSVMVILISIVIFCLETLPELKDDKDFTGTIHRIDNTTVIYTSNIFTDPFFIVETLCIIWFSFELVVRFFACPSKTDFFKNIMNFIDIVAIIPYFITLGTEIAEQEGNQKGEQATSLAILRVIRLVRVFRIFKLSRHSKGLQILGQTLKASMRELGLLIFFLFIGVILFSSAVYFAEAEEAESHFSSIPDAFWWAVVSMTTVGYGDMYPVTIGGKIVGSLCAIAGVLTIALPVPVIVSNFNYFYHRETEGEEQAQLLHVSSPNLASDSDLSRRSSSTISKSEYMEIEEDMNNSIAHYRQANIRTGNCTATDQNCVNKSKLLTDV
T3 sequence (P63142 whole entry, looked up): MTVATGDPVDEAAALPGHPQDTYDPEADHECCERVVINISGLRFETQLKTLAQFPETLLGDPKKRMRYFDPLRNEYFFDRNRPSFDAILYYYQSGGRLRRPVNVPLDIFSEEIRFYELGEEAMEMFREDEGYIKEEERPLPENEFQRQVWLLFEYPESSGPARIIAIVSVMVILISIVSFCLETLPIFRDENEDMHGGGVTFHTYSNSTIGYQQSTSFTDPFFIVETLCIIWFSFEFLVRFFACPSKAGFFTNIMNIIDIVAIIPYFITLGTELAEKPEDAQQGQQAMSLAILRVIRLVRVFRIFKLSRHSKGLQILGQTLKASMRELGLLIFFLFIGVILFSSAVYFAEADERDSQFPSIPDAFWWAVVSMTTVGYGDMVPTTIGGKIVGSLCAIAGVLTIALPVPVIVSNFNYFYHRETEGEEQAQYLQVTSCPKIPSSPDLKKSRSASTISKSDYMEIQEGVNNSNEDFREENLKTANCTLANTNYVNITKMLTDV
Chain of Potassium voltage-gated channel subfamily A member 1 (Rattus norvegicus) (P10499 whole entry): as the sequence (P10499 whole entry, looked up) above
T1 sequence (P10499 whole entry): as the sequence (P10499 whole entry, looked up) above
Chain of Potassium voltage-gated channel subfamily A member 3 (Rattus norvegicus) (P15384 whole entry): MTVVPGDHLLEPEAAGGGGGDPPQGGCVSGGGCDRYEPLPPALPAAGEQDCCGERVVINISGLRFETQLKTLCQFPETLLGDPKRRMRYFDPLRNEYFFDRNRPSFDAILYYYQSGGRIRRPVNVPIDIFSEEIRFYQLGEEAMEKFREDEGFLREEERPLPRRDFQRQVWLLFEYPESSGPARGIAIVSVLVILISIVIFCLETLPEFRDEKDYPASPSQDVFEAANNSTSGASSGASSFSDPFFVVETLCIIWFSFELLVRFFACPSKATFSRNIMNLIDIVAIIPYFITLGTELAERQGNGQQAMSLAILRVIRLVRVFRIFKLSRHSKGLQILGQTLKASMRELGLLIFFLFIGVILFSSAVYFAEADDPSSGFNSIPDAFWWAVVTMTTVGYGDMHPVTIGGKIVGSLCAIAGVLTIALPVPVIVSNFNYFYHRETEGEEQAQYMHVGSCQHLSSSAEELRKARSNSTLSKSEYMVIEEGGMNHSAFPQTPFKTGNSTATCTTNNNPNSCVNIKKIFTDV
Chain of Kv1.6 (P17659 whole entry): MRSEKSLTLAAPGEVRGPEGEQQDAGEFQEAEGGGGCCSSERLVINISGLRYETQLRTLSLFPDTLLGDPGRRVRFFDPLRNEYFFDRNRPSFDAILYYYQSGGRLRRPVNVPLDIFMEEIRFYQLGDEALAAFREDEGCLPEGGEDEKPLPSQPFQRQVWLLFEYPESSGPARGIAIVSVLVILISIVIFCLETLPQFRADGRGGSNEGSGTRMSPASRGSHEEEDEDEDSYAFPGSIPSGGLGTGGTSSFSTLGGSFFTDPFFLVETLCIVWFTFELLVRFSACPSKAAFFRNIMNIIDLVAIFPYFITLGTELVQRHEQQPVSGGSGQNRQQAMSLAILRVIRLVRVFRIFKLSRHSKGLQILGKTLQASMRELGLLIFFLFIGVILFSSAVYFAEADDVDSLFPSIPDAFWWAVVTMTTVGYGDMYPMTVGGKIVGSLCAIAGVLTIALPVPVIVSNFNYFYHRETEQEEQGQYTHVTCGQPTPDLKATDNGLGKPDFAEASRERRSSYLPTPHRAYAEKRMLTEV
Chain of Kv1.4 (P15385 whole entry): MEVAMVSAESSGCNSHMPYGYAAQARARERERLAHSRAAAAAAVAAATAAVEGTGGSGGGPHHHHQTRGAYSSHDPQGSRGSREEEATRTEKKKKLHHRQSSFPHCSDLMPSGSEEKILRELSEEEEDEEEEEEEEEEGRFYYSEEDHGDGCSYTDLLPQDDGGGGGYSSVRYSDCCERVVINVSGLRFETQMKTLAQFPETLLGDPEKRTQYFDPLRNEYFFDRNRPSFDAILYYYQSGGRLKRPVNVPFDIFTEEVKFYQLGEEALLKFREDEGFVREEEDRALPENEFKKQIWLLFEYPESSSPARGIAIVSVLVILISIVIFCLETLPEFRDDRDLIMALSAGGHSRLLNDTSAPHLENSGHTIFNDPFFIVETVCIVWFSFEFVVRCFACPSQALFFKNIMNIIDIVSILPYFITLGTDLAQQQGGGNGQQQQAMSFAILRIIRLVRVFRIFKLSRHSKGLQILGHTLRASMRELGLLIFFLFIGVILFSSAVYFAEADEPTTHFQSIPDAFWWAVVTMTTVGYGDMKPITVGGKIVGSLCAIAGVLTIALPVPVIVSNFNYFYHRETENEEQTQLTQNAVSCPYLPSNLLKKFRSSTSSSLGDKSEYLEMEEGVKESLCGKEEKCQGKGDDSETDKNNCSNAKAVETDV
Chain of Kv1.2 (P63142 whole entry): as the sequence (P63142 whole entry, looked up) above
T2 sequence (Q09470 whole entry): as the sequence (P10499 whole entry, looked up) above, with A9V, I202V, T213N, I449M, A471V, G476A, A480T, T481A, D482N counted along it
Chain of Potassium voltage-gated channel subfamily A member 2 (P63142 whole entry): as the sequence (P63142 whole entry, looked up) above

With `CC(C)(C)OC(=O)NCCNC(=O)c1ccc(-c2c3nc(c(-c4ccc(C(=O)NCCNC(=O)OC(C)(C)C)cc4)c4ccc([nH]4)c(-c4ccc(C(=O)NCCNC(=O)OC(C)(C)C)cc4)c4nc(c(-c5ccc(C(=O)NCCNC(=O)OC(C)(C)C)cc5)c5ccc2[nH]5)C=C4)C=C3)cc1`, the concentration for half-maximal inhibition (IC50) in series [1] was determined as 13 µM.

Compound `COc1ccc([C@@H]2Sc3ccccc3N(CCN(C)C)C(=O)[C@@H]2OC(C)=O)cc1` [DILTIAZEM] showed an IC50 in series [2] of 144 µM.

With `COC(=O)C1=C(C)NC(C)=C(C(=O)OC)C1c1ccccc1[N+](=O)[O-]` [NIFEDIPINE], 96 µM corresponded to half-maximal inhibition in series [2] (IC50).

For the compound `O=C(NCC1CCCCN1)c1cc(OCC(F)(F)F)ccc1OCC(F)(F)F` (stereo not drawn) [FLECAINIDE], the IC50 in series [2] came to 209 µM.

In turn, `CC[N+](CC)(CC)CC` [TETRYLAMMONIUM] registered an IC50 in series [2] of 30 µM.

With `Nc1ccncc1` [DALFAMPRIDINE], the result in the series filed under Mus musculus [3] and in the series listed under Mus musculus [5] was inactive. The values for the Activity in series [4] and in [6] were 105.3% and 105.7%, respectively.

Turning to `Cc1ccc(C(c2ccc(C)cc2)(c2ccc(C(=O)NCCCN)[nH]2)c2ccc(C(=O)NCCCN)[nH]2)cc1.Cl.Cl`, the inhibition at 10 µM at Kv1.4 was 16%; at Kv1.6, 5%; on Kv1.2, 6%. In addition, the Activity entry with HEK293 is on record as “Non-Toxic”. In addition, the inhibition worked out at 35% in series [7] and 32% in [8].

For the compound `Cc1ccc(C(c2ccc(C)cc2)(c2ccc(C(=O)NCCN)[nH]2)c2ccc(C(=O)NCCN)[nH]2)cc1.Cl.Cl`, the inhibition at 10 µM came out at 5% on Kv1.4, 1% at Kv1.6 and 1% on Kv1.2. The Activity in series [9] was 108.2%; in [4], 100.9%; in the series with HEK293, “Non-Toxic”; in [21], 127.8%; in series [6] it was 102.6%. The IC50 in series [10] is 16 µM; in series [16], 54 µM; in series [17], greater than 100 µM; in series [18] it was 14 µM; in series [22], 57 µM; in series [25] it was greater than 100 µM. The half-maximal inhibitory concentration (IC50) in [1] was found to be 16 µM. The inhibition is 15% in series [11]; 13% in [19]; 40% in series [7]; 15% in [20]; 15% in series [8]. The TIME came out at 5e-06 h in series [12], 3.89e-06 h in series [14], 5.42e-06 h in series [15] and 5.64e-06 h in series [23]. The compound also registered a logP in [13] of -1.05. Further, in series [24], the V1/2 came out at 40 mV.

On to `COc1cc(CNC(=O)CCCC/C=C/C(C)C)ccc1O` [CAPSAICIN], for which the IC50 in series [2] was 29 µM.

In the case of `Cc1ccc(C(c2ccc(C)cc2)(c2ccc(C(=O)NCCCCN)[nH]2)c2ccc(C(=O)NCCCCN)[nH]2)cc1.Cl.Cl`, the results for the inhibition at 10 µM on Kv1.4, at Kv1.6 and on Kv1.2 were 3%, 4% and 3%, respectively. Further, the Activity entry in the series with HEK293 is recorded as “Non-Toxic”. Also, the inhibition in series [7] and in series [8] was 8% in each case.

For the origin of these results see ChEMBL document CHEMBL4007435, “A Rational Design of a Selective Inhibitor for Kv1.1 Channels Prevalent in Demyelinated Nerves That Improves Their Impaired Axonal Conduction” (J Med Chem, 2017).
